{"data": "Measurements from different studies", "CECR2": "Chromatin remodeling regulator CECR2 (CECR2, Homo sapiens, UniProt Q9BXF3)", "SLC6A2": "Sodium-dependent noradrenaline transporter (SLC6A2, Homo sapiens, UniProt P23975)", "note": "Protocols differ between the studies behind these lines."}
{"SMILES": "Cc1cc2c(cc1N1C(=O)c3cccc4c(Cl)ccc(c34)C1=O)n(C)c(=O)n2C", "target": "CECR2", "test": "thermal stability, DSF", "conditions": "10 µM", "endpoint": "ΔTm", "result": "3.5 °C"}
{"SMILES": "Fc1ccc(C(c2ccc(F)cc2)c2nnnn2CCCN2CCC(Cc3ccccc3)CC2)cc1", "target": "SLC6A2", "test": "transporter uptake, inhibitor", "system": "HEK293", "conditions": "1 µM", "endpoint": "inhibition", "result": "39.7%"}
{"SMILES": "CCN1CCN(Cc2ccc(NC(=O)c3ccc(C)c(Oc4ccnc5[nH]ccc45)c3)cc2C(F)(F)F)CC1", "target": "Serine/threonine-protein kinase 10 (STK10, Homo sapiens, UniProt O94804)", "test": "target engagement in cells, inhibitor, chemoproteomics", "system": "A-375", "conditions": "5 µM", "endpoint": "inhibition", "result": "-138%"}
{"SMILES": "Cc1ccc(C(=O)Nc2ccc(CN3CCN(C)CC3)c(C(F)(F)F)c2)cc1C#Cc1cnc2cccnn12", "target": "Peripheral plasma membrane protein CASK (CASK, Homo sapiens, UniProt O14936)", "test": "cell-free assay", "conditions": "23.5 nM", "endpoint": "remaining signal", "result": "84%"}
{"SMILES": "CNC(=O)c1cc(Oc2ccc(NC(=O)Nc3ccc(Cl)c(C(F)(F)F)c3)cc2)ccn1", "target": "Serine/threonine-protein kinase Chk2 (CHEK2, Homo sapiens, UniProt O96017, I157T)", "test": "enzyme activity, inhibitor", "conditions": "10 µM", "endpoint": "inhibition", "result": "-1%"}
{"SMILES": "c1ccc(CCCC2CCN(CCCn3nnnc3C(c3ccccc3)c3ccccc3)CC2)cc1", "target": "SLC6A2", "test": "transporter uptake, inhibitor", "system": "HEK293", "conditions": "1 µM", "endpoint": "inhibition", "result": "84.9%"}
{"SMILES": "Nc1ncnc2occ(-c3ccc(NC(=O)Nc4cc(C(F)(F)F)ccc4F)cc3)c12", "target": "Serine/threonine-protein kinase WNK4 (WNK4, Homo sapiens, UniProt Q96J92)", "test": "cell-free assay, inhibitor", "conditions": "20 µM", "endpoint": "remaining signal", "result": "17%"}
{"SMILES": "Clc1ccc(C(c2ccccc2)c2nnnn2CCCN2CCC(Cc3ccccc3)CC2)cc1 (centres unmarked)", "target": "SLC6A2", "test": "transporter uptake, inhibitor", "system": "HEK293", "conditions": "1 µM", "endpoint": "inhibition", "result": "93.4%"}
{"SMILES": "Oc1ccc(-c2nc(-c3ccncc3)c(-c3ccc(F)cc3)[nH]2)cc1", "target": "CECR2", "test": "thermal stability, DSF", "conditions": "10 µM", "endpoint": "ΔTm", "result": "1.3 °C"}
{"SMILES": "Clc1ccc(C(c2ccccc2)c2nnnn2CCCN2CCC(CCc3ccccc3)CC2)cc1 (centres unmarked)", "target": "SLC6A2", "test": "transporter uptake, inhibitor", "system": "HEK293", "conditions": "1 µM", "endpoint": "inhibition", "result": "50.1%"}
{"SMILES": "CCCOc1ccc(OC)c(F)c1C(=O)c1ccc(C(=O)N[C@@H]2CNC[C@H]2NC(=O)c2ccc3[nH]ncc3c2)cc1", "target": "cAMP-dependent protein kinase catalytic subunit PRKX (PRKX, Homo sapiens, UniProt P51817)", "test": "enzyme activity, inhibitor", "conditions": "0.75 µM", "endpoint": "remaining activity", "result": "4%"}
{"SMILES": "CC(C)(C)c1nc2c(s1)c1nc(N)ncc1c1ccc(NS(=O)(=O)c3c(F)cccc3F)c(F)c12", "target": "Mitotic checkpoint serine/threonine-protein kinase BUB1 beta (BUB1B, Homo sapiens, UniProt O60566)", "test": "enzyme activity, inhibitor, radiometric", "conditions": "1 µM", "endpoint": "remaining activity", "result": "89%"}
{"SMILES": "CC(=O)N[C@H]1CSSC[C@@H](C(=O)N[C@H](Cc2c[nH]c3ccccc23)C(N)=O)NC(=O)[C@@H](Cc2ccccc2)NC(=O)[C@H](CCCNC(=N)N)NC1=O", "target": "Melanocortin receptor 4 (MC4R, Homo sapiens, UniProt P32245)", "test": "cAMP, agonist", "system": "HEK293", "conditions": "3 min", "endpoint": "Emax", "result": "0%"}
{"SMILES": "Cc1cnc(Nc2ccc(OCCN3CCCC3)cc2)nc1Nc1cccc(S(=O)(=O)NC(C)(C)C)c1", "target": "CECR2", "test": "thermal stability, DSF", "conditions": "10 µM", "endpoint": "ΔTm", "result": "0.12 °C"}
